We go through 38 compounds from ChEMBL document CHEMBL2311527, “Synthesis of cembranoid analogues and evaluation of their potential as quorum sensing inhibitors” (Bioorg Med Chem, 2013).

Experiment [1] concerns Chromobacterium violaceum. As to the kind of experiment: Inhibition of quorum sensing system in Chromobacterium violaceum ATCC 31532 assessed as inhibition of violacein pigment production measured per disk after 48 hrs by NCCLS disk diffusion method. In short, it runs like this:
(§1)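 Sterile 5.2 mm filter-paper disks were loaded with 30.0, 15.0, 7.5, 5.0 and 2.5 per disk from MeOH solutions and air-dried for 1 h. They were placed on trypticase soy agar spread with C. violaceum broth culture (10^6 cfu/mL, 0.5 McFarland) and incubated 48 h at 26 °C. The endpoint was the minimum amount per disk giving a colourless, opaque but viable halo, meaning violacein loss without growth inhibition. Kojic acid and Cu2O served as positive controls.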
On the technique in general: Agar diffusion results depend on both activity and mobility in agar.

The test system of experiment [2] is Chromobacterium violaceum. The experiment can be described thus: Inhibition of quorum sensing system in Chromobacterium violaceum ATCC 31532 assessed as inhibition of violacein pigment production at 30 ug/disk after 48 hrs by NCCLS disk diffusion method. In short, it runs like this: as §1
Experiment [3] has as its system Chromobacterium violaceum. As to the kind of experiment: Antibacterial activity against Chromobacterium violaceum ATCC 31532 assessed as growth inhibition at 2.5 to 30 ug/disk after 48 hrs by NCCLS disk diffusion method. It is filed as functional, organism-based.

Molecules are shown by their SMILES. Activity calls are given as the source filed them. The rule behind the calls is not given here.

Regarding `C=C(C)[C@H]1CC/C(C)=C/CCC(C)(C=O)CC/C(COC(C)=O)=C/[C@@H]1O` (stereo not given in full), the INH in experiment [1] amounted to 7.5 µg. `C=C(C)[C@H]1CC/C(C)=C/CC[C@@]2(C)O[C@@H]2CC/C(CO)=C\[C@@H]1O`: in experiment [2], the inhibition result was “inactive”. `CC(=O)OCC12CC[C@H]3O[C@]3(C)CCC3OC3(C)CC[C@H]([C@]3(C)CO3)[C@@H](O)C1O2` (stereo not given in full): the inhibition result in experiment [2] is “inactive”. `C=C(C)[C@@H]1C/C=C(\COC(C)=O)CC[C@@H](O)/C(C)=C\C/C=C(\C)CC1`: the inhibition result in experiment [2] was “inactive”.

Take `C=C(C)[C@H]1CC/C(C)=C/CC[C@]2(C)O[C@H]1/C=C(\COC(C)=O)CC[C@H]2O`: the inhibition entry in experiment [2] was “inactive”.

For `C=C(C)[C@H]1CC/C(C)=C/CC[C@@](C)(Cl)[C@H](O)CC/C(CO)=C/[C@@H]1O`, in experiment [1], the INH was determined as 30 µg.

Turning to `O=c1cc(CO)occ1O`, in experiment [1], the INH is 90 µg. Turning to `C=C(C)[C@H]1CC/C(C)=C/CC[C@](C)(O)[C@H](O)CC/C(COC(C)=O)=C/[C@@H]1O`, in experiment [1], the INH came to 7.5 µg. Take `C=C(C)[C@H]1CC/C(C)=C/CCC(C)C(=O)CC/C(COC)=C/[C@@H]1O` (stereo not given in full): in experiment [2], the inhibition entry is “inactive”. On the same count and under the same terms, in the case of `C=C(C)[C@H]1CC/C(C)=C/CC[C@@]2(C)O[C@@H]2CCC(C=O)=CC1=O` it was “inactive”.

As to `C=C(C)[C@@H]1CC[C@@H](C)C(=O)CC[C@H](C)CC(=O)C[C@@H](C)[C@H](OC(C)=O)C1`, the INH in experiment [1] is 7.5 µg.

Regarding `C=C(C)[C@H]1CC/C(C)=C/CC[C@@]2(C)O[C@@H]2CC/C(C=O)=C/[C@@H]1O`, in experiment [2], the inhibition entry was “inactive”.

With `C=C(C)[C@H]1CC/C(C)=C/C/C=C(/C)[C@H](O)CC/C(COC(C)=O)=C/[C@@H]1O`, the inhibition entry in experiment [2] is “inactive”. As to `C=C(C)[C@@H]1CC[C@@H](C)[C@H](OC(C)=O)CC[C@H](C)CC(=O)C[C@@H](C)[C@H](OC(C)=O)C1`, in experiment [1], the INH was found to be 30 µg. In experiment [3], the “growth inhibition (GI)” value is “inactive”. For `C=C(C)[C@@H]1CC[C@@H](C)[C@H](O)CC[C@@H](C)CC(=O)C[C@@H](C)[C@H](O)C1`, the inhibition entry in experiment [2] is “inactive”. With `C=C(C)[C@H]1CC/C(C)=C/CC[C@@](C)(Cl)[C@H](O)CC/C(COC(C)=O)=C/[C@@H]1O`, the INH in experiment [1] worked out at 7.5 µg. For the compound `C=C(C)[C@@H]1CC[C@@H](C)[C@H](O)CC[C@H](C)CC2(O)C[C@@H](C)[C@@H](C1)O2`, the INH in experiment [1] was 7.5 µg. The “growth inhibition (GI)” value in experiment [3] is “inactive”.

Consider `C=C(C)[C@H]1C[C@H](O)/C(C)=C/CC[C@@]2(C)O[C@@H]2CC/C(COC(C)=O)=C/[C@@H]1O`, for which the INH in experiment [1] amounted to 30 µg. On to `C=C(C)[C@H]1CC/C(C)=C/C/C=C(/C)[C@@H](O)CC/C(COC(C)=O)=C\[C@@H]1OC(C)=O`, for which, in experiment [1], the INH turned out to be 7.5 µg. As for `C=C(C)[C@H]1CC/C(C)=C/CC[C@@](C)(O)[C@@H]2CC/C(=C/[C@@H]1O)CO2`, the inhibition entry in experiment [2] is “inactive”.

As for `C=C(C)[C@H]1CC/C(C)=C/CC[C@@](C)(Cl)[C@H](O)CC/C(COC(C)=O)=C\[C@@H]1OC(C)=O`, the inhibition result in experiment [2] was “inactive”.

As to `C=C(C)[C@@H]1CC[C@@H](C)C(=O)CC[C@H](C)CC2(O)C[C@@H](C)[C@@H](C1)O2`, in experiment [2], the inhibition result was “inactive”. Same read-out and setting: in the case of `C=C(C)[C@H]1CC/C(C)=C/CC[C@@](C)(O)[C@H](O)CC/C(CO)=C/[C@@H]1O` it was “inactive”. In the case of `C=C(C)[C@H]1CC/C(C)=C/CC[C@@]2(C)O[C@@H]2CC/C(COC(C)=O)=C\[C@@H]1O`, in experiment [2], the inhibition entry was “inactive”. Consider `C=C(C)[C@@H]1CC[C@@H](C)[C@H](OC(C)=O)CC[C@@H](C)CC(=O)C[C@@H](C)[C@H](OC(C)=O)C1`, for which the INH in experiment [1] is 15 µg. On to `C=C1CC/C=C(\C)CC[C@H](C(=C)C)[C@@H](OC(C)=O)/C=C(/COC(C)=O)CC[C@H]1O`, for which the INH in experiment [1] is 7.5 µg. As to `C=C(C)[C@@H]1C/C=C(/COC(C)=O)CC[C@H]2O[C@]2(C)CC/C=C(\C)CC1`, the inhibition result in experiment [2] is “inactive”. For `C=C(C)[C@H]1CC/C(C)=C/CC[C@@]2(C)O[C@H]1/C=C(\CO)CC[C@H]2O`, the INH in experiment [1] turned out to be 30 µg.

Turning to `C=C(C)[C@H]1CC/C(C)=C/CC[C@@]2(C)O[C@@H]2CC/C(COC(C)=O)=C\[C@@H]1OC(C)=O`, the inhibition entry in experiment [2] was “inactive”. Still for that read-out and setting: in the case of `C=C(C)[C@H]1CC[C@@](C)(O)[C@H]2CCC(=C)[C@@H](CC/C(CO)=C/[C@@H]1O)O2` it was “inactive”.

Take `C=C1CC/C=C(\C)CC[C@H](C(=C)C)[C@@H](O)/C=C(\COC(C)=O)CC[C@H]1O`: the INH in experiment [1] is 7.5 µg.

Take `C=C(C)[C@@H]1C/C=C(\COC(C)=O)CC[C@@H](O)C(=C)CC/C=C(\C)CC1`: the inhibition entry in experiment [2] was “inactive”. As for `C=C(C)[C@@H]1CC[C@@H](C)[C@H](O)CC[C@@H](C)CC2(O)C[C@@H](C)[C@@H](C1)O2`, the inhibition entry in experiment [2] is “inactive”. For `C=C(C)[C@@H]1CC[C@@H](C)C(=O)CC[C@H](C)CC(=O)C[C@@H](C)[C@H](O)C1`, the inhibition entry in experiment [2] was “inactive”. In the case of `C=C(C)[C@@H]1C/C=C(\COC(C)=O)CC[C@@H](O)[C@](C)(Cl)CC/C=C(\C)CC1`, in experiment [2], the inhibition result was “inactive”.

With `C=C(C)[C@@H]1CC[C@@H](C)[C@H](O)CC[C@H](C)CC(=O)C[C@@H](C)[C@H](O)C1`, the INH in experiment [1] was 7.5 µg. On the same count and under the same terms, in the case of `C=C(C)[C@H]1CC/C(C)=C/C/C=C(\C)[C@H](O)CC/C(COC(C)=O)=C\[C@@H]1OC(C)=O` it was 2.5 µg. `C=C(C)[C@H]1CC[C@@](C)(I)[C@H]2CC[C@@](C)(O2)[C@@H](I)CC/C(COC(C)=O)=C/[C@@H]1O`: the inhibition result in experiment [2] is “inactive”.
